Active and inactive are the calls of the source. No cut-off for these calls is given here.
Experiments:
[1] = target: T1, Hepatocyte growth factor receptor (Homo sapiens, UniProt P08581); test: Inhibition of c-Met at 1 uM after 60 mins by ELISA
Procedure, shortened: (§1)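 c-Met tyrosine kinase ELISA with Poly(Glu,Tyr) 4:1 substrate and 10 µM ATP in HEPES pH 7.4 buffer with Mg²⁺/Mn²⁺, run 60 min at 37 °C. Phosphotyrosine was detected with PY99 and an HRP secondary antibody, read at 490 nm. Percent inhibition was measured at a single compound concentration.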

[2] = target: T1, Hepatocyte growth factor receptor; test: Inhibition of c-Met at 10 uM after 60 mins by ELISA; procedure, shortened: as §1
[3] = target: T1, Hepatocyte growth factor receptor; test: Inhibition of c-Met after 60 mins by ELISA
Procedure, shortened: (§2)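 ELISA on plates pre-coated with Poly(Glu,Tyr) 4:1 at 20 µg/mL. Detection used anti-phosphotyrosine PY99, then HRP anti-mouse IgG and o-phenylenediamine/H₂O₂, read at 490 nm. IC50 was calculated by the Logit method from ≥3 independent tests at six concentrations each.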

[4] = tested on: BaF3; test: Antiproliferative activity against […] BAF3 cells expressing TPR-Met assessed as inhibition of cell growth at 1 uM; assay type: functional; details: Mus musculus
Procedure, shortened: (§3)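 BaF3 cells stably expressing TPR-Met were seeded in 96-well plates. Next day they were exposed to compound at 10, 1 or 0.1 µM for 72 h. Growth was read by MTT at A570. Inhibition (%) = [1 − (A570/A570 control)] × 100.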

[5] = tested on: BaF3; test: Antiproliferative activity against […] BAF3 cells expressing TPR-Met assessed as inhibition of cell growth at 0.1 uM; assay type: functional; details: Mus musculus; procedure, shortened: as §3
[6] = tested on: BaF3; test: Antiproliferative activity against […] BAF3 cells expressing TPR-Met assessed as inhibition of cell growth at 10 uM; assay type: functional; details: Mus musculus; procedure, shortened: as §3
[7] = target: Receptor tyrosine-protein kinase erbB-2 (Homo sapiens, UniProt P04626); test: Inhibition of ERBB2; procedure, shortened: as §2
[8] = target: Tyrosine-protein kinase ABL1 (Homo sapiens, UniProt P00519); test: Inhibition of Abl; procedure, shortened: as §2
[9] = target: Fibroblast growth factor receptor 1 (Homo sapiens, UniProt P11362); test: Inhibition of FGFR1; procedure, shortened: as §2
[10] = Half life in mouse at 10 mg/kg, iv and 20 mg/kg, po; assay type: ADME, organism-based; details: in vivo
Procedure, shortened: (§4)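 Pharmacokinetics were run in mice after a single dose of 10 mg/kg iv or 20 mg/kg po.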

[11] = target: T2, Ephrin type-B receptor 2 (Homo sapiens, UniProt P29323); test: Inhibition of EPHB2; procedure, shortened: as §2
T2 sequence (P29323 whole entry): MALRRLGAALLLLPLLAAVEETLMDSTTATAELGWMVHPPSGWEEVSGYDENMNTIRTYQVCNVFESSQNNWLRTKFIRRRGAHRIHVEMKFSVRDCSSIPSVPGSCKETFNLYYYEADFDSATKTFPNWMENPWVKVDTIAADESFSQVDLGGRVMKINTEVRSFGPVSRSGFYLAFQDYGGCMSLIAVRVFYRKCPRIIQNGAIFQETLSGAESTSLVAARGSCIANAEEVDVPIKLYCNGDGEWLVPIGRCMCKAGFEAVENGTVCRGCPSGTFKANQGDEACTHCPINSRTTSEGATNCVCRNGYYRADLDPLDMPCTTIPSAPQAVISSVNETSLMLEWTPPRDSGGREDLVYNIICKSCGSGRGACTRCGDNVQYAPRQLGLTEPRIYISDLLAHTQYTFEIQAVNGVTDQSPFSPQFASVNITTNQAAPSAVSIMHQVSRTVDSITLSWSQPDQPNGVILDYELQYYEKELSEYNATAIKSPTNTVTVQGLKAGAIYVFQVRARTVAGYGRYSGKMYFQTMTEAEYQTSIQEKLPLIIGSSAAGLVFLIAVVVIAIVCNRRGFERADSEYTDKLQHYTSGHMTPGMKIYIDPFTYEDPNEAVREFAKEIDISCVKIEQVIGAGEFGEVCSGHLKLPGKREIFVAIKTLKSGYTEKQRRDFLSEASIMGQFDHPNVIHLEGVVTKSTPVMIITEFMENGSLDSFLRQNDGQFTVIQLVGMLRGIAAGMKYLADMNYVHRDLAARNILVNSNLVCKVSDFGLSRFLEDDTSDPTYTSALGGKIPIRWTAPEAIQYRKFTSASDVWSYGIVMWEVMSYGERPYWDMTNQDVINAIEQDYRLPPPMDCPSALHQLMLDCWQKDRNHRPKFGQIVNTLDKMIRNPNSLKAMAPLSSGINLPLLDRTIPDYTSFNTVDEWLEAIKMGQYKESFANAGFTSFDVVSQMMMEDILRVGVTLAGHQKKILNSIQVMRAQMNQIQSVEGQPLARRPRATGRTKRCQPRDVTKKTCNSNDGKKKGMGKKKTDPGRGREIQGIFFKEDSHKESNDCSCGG

[12] = target: Platelet-derived growth factor receptor alpha (Homo sapiens, UniProt P16234); test: Inhibition of PDGFRalpha; procedure, shortened: as §2
[13] = target: Insulin-like growth factor 1 receptor (Homo sapiens, UniProt P08069); test: Inhibition of IGF1R; procedure, shortened: as §2
[14] = target: Receptor tyrosine-protein kinase erbB-4 (Homo sapiens, UniProt Q15303); test: Inhibition of ERBB4; procedure, shortened: as §2
[15] = Aqueous solubility of the compound; assay type: physicochemical; details: buffer
[16] = tested on: Mus musculus; test: Toxicity in nude mouse xenografted with human U87MG cells assessed as body weight loss at 100 mg/kg, ip for 3 weeks; assay type: organism-based, U-87MG ATCC; parameters: dose 100 mg/kg, route intraperitoneal; details: in vivo, 504 h
Procedure, shortened: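 Nude mice bearing U-87MG tumor fragments were dosed ip 7 days/week for 3 weeks, n = 6 per group, versus vehicle controls. Body weight was monitored during treatment.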

[17] = Clearance in mouse at 10 mg/kg, iv; assay type: ADME, organism-based; parameters: dose 10 mg/kg, route intravenous; details: in vivo; procedure, shortened: as §4
[18] = Oral bioavailability in mouse at 20 mg/kg; assay type: ADME, organism-based; details: in vivo; procedure, shortened: as §4
[19] = target: T1, Hepatocyte growth factor receptor; details: BaF3, 0.1 to 10 uM
[20] = target: Vascular endothelial growth factor receptor 1 (Homo sapiens, UniProt P17948); test: Inhibition of FLT1; procedure, shortened: as §2
[21] = target: Ephrin type-A receptor 2 (Homo sapiens, UniProt P29317); test: Inhibition of EPHA2; procedure, shortened: as §2
[22] = target: Macrophage-stimulating protein receptor (Homo sapiens, UniProt Q04912); test: Inhibition of RON; procedure, shortened: as §2
[23] = target: Proto-oncogene tyrosine-protein kinase Src (Homo sapiens, UniProt P12931); test: Inhibition of c-SRC; procedure, shortened: as §2
[24] = target: Proto-oncogene tyrosine-protein kinase receptor Ret (Homo sapiens, UniProt P07949); test: Inhibition of RET; procedure, shortened: as §2
[25] = target: T1, Hepatocyte growth factor receptor; details: BaF3, 0.1-10 uM
[26] = Antitumor activity against human U87MG cells xenografted in nude mouse assessed as inhibition of tumor growth at 100 mg/kg; assay type: functional, U-87MG ATCC; details: U-87 MG

T1 sequence (P08581 whole entry): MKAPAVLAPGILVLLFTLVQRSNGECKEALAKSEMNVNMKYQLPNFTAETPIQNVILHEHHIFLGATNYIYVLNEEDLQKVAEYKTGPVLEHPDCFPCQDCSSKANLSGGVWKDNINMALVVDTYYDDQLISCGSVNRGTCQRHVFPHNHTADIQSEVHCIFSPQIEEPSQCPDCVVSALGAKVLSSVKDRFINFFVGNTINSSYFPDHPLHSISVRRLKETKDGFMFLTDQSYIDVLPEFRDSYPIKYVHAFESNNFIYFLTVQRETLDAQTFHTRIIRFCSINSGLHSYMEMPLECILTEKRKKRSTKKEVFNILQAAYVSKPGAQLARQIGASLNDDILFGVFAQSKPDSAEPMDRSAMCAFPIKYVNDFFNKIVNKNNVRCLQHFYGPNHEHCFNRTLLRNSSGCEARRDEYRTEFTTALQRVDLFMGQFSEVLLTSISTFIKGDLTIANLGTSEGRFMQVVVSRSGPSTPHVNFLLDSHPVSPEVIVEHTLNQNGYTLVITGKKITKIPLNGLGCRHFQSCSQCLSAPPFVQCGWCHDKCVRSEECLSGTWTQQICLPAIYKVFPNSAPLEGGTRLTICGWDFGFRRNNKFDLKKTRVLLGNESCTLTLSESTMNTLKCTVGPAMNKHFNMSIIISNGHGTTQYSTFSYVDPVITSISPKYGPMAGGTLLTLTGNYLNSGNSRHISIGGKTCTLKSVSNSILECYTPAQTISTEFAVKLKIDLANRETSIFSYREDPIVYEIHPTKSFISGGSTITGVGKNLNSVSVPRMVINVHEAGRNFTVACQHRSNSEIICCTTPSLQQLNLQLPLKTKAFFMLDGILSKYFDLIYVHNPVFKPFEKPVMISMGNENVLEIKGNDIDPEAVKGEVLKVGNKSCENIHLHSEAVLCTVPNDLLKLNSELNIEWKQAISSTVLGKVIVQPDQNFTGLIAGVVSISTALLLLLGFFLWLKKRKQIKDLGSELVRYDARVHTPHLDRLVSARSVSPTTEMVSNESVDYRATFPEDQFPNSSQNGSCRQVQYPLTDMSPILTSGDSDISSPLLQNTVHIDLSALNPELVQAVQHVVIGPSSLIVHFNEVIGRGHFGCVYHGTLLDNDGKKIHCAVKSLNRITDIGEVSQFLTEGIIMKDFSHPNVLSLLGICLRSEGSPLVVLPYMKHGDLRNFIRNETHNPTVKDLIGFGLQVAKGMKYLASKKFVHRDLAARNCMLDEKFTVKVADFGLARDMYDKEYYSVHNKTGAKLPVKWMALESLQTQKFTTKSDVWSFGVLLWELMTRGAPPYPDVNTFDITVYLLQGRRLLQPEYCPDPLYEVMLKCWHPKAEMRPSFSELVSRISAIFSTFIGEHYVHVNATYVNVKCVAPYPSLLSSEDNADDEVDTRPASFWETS
Ephrin type-A receptor 2, sequence (P29317 whole entry): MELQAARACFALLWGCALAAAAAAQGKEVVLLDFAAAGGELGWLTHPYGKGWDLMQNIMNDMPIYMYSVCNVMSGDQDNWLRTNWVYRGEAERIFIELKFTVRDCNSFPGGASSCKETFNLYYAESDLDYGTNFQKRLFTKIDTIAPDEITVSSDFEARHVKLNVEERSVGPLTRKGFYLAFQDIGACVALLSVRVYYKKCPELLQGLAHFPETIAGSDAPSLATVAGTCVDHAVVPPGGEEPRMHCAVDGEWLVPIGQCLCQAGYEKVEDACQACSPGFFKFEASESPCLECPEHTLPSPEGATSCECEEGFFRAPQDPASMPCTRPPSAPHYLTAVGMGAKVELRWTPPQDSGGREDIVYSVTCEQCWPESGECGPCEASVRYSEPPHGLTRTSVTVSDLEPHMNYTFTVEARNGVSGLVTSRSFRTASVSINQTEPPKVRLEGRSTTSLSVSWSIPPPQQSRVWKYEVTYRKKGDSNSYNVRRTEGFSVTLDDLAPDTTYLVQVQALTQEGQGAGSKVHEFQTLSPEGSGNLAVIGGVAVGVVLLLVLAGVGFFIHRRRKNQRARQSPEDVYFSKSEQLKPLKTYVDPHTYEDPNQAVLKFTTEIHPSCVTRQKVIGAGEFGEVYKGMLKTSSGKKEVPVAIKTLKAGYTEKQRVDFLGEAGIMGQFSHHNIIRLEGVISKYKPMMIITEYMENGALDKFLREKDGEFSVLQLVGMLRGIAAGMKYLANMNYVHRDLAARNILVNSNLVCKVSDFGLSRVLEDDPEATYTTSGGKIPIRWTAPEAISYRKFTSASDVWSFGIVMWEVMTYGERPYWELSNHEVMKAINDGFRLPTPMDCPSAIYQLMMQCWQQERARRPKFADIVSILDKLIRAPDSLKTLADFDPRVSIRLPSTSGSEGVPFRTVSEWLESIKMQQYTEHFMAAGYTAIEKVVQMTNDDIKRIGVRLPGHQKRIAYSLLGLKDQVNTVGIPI
Tyrosine-protein kinase ABL1, sequence (P00519 whole entry): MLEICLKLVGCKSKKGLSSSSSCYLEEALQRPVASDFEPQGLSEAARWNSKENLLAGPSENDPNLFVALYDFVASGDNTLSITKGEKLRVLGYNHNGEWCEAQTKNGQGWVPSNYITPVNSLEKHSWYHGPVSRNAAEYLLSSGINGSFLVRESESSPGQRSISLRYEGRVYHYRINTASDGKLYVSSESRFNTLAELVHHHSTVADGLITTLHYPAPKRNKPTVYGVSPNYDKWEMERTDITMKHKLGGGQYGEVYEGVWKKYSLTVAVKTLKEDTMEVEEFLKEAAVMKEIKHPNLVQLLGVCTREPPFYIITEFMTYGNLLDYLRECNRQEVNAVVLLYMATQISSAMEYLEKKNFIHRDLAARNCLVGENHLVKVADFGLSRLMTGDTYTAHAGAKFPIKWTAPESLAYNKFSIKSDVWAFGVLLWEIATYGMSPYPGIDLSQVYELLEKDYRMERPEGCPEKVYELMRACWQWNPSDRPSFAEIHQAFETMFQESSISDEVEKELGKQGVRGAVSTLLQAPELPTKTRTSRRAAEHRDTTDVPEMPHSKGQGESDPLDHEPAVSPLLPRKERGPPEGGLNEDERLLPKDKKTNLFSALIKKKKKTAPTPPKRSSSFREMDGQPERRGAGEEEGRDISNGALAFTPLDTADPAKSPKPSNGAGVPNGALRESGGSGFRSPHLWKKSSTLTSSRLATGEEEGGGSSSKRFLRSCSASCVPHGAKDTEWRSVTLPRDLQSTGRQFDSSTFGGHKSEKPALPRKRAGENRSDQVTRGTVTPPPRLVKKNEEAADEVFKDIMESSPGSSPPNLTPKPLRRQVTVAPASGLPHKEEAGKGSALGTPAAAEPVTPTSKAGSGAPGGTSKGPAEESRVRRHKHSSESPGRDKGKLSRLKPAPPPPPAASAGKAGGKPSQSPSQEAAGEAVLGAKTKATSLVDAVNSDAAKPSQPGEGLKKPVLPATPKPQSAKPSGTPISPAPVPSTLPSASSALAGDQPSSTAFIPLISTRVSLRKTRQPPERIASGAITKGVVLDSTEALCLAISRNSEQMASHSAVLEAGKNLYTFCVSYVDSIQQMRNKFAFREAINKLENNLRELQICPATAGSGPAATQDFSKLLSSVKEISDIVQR
Receptor tyrosine-protein kinase erbB-2, sequence (P04626 whole entry): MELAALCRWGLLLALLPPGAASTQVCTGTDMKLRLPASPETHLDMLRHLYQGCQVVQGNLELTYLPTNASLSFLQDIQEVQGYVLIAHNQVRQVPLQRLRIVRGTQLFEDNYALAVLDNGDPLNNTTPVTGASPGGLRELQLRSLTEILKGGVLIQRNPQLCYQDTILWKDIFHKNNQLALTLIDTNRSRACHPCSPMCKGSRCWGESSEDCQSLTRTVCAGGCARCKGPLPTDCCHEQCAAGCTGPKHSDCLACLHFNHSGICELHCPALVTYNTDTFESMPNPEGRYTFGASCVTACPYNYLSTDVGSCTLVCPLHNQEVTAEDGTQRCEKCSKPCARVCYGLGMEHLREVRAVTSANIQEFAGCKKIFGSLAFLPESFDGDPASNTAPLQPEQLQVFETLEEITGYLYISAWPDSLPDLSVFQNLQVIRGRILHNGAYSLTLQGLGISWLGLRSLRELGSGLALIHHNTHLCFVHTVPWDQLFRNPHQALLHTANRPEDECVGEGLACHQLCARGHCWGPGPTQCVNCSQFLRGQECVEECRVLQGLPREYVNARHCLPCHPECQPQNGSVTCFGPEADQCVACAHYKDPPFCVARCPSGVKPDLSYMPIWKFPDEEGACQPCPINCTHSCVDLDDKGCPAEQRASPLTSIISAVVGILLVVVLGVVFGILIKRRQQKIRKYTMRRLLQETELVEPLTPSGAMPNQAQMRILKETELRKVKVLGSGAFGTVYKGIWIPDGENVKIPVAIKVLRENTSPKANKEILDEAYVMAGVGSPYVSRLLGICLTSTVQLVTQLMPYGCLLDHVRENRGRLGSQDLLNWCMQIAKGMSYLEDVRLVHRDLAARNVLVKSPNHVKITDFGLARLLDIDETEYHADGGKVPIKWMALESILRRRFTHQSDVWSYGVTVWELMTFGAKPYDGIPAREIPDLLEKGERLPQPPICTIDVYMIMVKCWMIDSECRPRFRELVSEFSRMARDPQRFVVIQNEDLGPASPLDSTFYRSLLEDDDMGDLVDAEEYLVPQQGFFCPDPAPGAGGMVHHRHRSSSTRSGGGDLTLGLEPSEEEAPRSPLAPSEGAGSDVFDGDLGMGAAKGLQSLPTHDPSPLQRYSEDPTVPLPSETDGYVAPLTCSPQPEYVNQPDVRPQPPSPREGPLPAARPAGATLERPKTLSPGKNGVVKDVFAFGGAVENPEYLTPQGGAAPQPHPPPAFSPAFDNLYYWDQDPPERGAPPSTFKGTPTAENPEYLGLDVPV

inhibition [2] | IC50 [3] | Compound | inhibition at 1 µM [4] | inhibition at 0.1 µM [5] | inhibition at 10 µM [6] | also measured
80.4% |  | O=C(Nc1ccc(Oc2ncnc3scc(-c4ccc(-c5ccccc5)cc4)c23)c(F)c1)c1cccn(-c2ccc(F)cc2)c1=O |  |  |  | inhibition [1]: < 50%
18.5% | > 10 µM | [N-]=[N+]=Nc1nc(Oc2ccc(NC(=O)c3cccn(-c4ccc(F)cc4)c3=O)cc2F)c2c(-c3ccccc3)coc2n1 |  |  |  | 
84.9% | 0.0698 µM | O=C(Nc1ccc(Oc2ncnc3occ(-c4ccccc4)c23)c(F)c1)c1cccn(-c2ccc(F)cc2)c1=O | 14.6% | -6.9% | 93.7% | 
94.3% | 0.0357 µM | O=C(Nc1ccc(Oc2ncnc3scc(-c4ccccc4)c23)c(F)c1)c1cccn(-c2ccc(F)cc2)c1=O | 69.5% | -10.5% | 94.6% | IC50 [7]: > 10 µM; IC50 [8]: > 10 µM; IC50 [9]: > 10 µM; half-life [10]: 1.67 h; IC50 [11]: > 10 µM; IC50 [12]: > 10 µM; IC50 [13]: > 10 µM; IC50 [14]: > 10 µM; solubility [15]: Insoluble; Activity [16]: Non-toxic; clearance [17]: 47.2 mL/min/kg; bioavailability [18]: 5%; inhibition [19]: Active; IC50 [20]: > 10 µM; IC50 [21]: > 10 µM; IC50 [22]: 0.0504 µM; IC50 [23]: > 10 µM; IC50 [24]: > 10 µM; inhibition [25]: Active
36.7% | > 10 µM | CS(=O)(=O)c1nc(Oc2ccc(NC(=O)c3cccn(-c4ccc(F)cc4)c3=O)cc2F)c2c(-c3ccccc3)coc2n1 |  |  |  | 
92.1% |  | O=C(Nc1ccc(Oc2ncnc3scc(-c4ccc5ccccc5c4)c23)c(F)c1)c1cccn(-c2ccc(F)cc2)c1=O |  |  |  | inhibition [1]: < 50%
 |  | COc1cc2nccc(Oc3ccc(NC(=S)NC(=O)Cc4ccccc4)cc3F)c2cc1OC |  |  |  | inhibition in vivo at 100 mg/kg [26]: 70%
99.9% | 0.123 µM | COc1ccc(-c2csc3ncnc(Oc4ccc(NC(=O)c5cccn(-c6ccc(F)cc6)c5=O)cc4F)c23)cc1OC |  |  |  | 
24.3% | > 10 µM | Cc1nc(Oc2ccc(NC(=O)c3cccn(-c4ccc(F)cc4)c3=O)cc2F)c2c(-c3cccs3)coc2n1 | -2.8% | 0.6% | -9.7% | 
83.8% | 0.191 µM | O=C(Nc1ccc(Oc2ncnc3scc(-c4ccc(C(F)(F)F)cc4)c23)c(F)c1)c1cccn(-c2ccc(F)cc2)c1=O |  |  |  | 
10.6% | > 10 µM | O=C(Nc1ccc(Oc2ncnc3sc(-c4ccccc4)cc23)c(F)c1)c1cccn(-c2ccc(F)cc2)c1=O |  |  |  | 
33.4% | > 10 µM | CSc1nc(Oc2ccc(NC(=O)c3cccn(-c4ccc(F)cc4)c3=O)cc2F)c2c(-c3ccccc3)coc2n1 | 2% | 10.3% | 14.9% | 
88.4% | 0.0657 µM | O=C(Nc1ccc(Oc2ncnc3scc(-c4ccc(F)c(F)c4)c23)c(F)c1)c1cccn(-c2ccc(F)cc2)c1=O | 13.9% | -1.1% | 89.7% | 
46.6% | > 10 µM | O=C(Nc1ccc(Oc2ncnc3occ(-c4cccs4)c23)c(F)c1)c1cccn(-c2ccc(F)cc2)c1=O | -9.3% | -12.1% | -5.4% | 
31.2% | > 10 µM | Cc1nc(Oc2ccc(NC(=O)c3cccn(-c4ccc(F)cc4)c3=O)cc2F)c2c3c(sc2n1)CCCC3 |  |  |  | 
23.4% | > 10 µM | O=C(Nc1ccc(Oc2ncnc3sc4c(c23)CCCCC4)c(F)c1)c1cccn(-c2ccc(F)cc2)c1=O |  |  |  | 
78.2% |  | CNc1nc(Oc2ccc(NC(=O)c3cccn(-c4ccc(F)cc4)c3=O)cc2F)c2c(-c3ccccc3)coc2n1 |  |  |  | inhibition [1]: < 50%
90% | 0.0465 µM | COc1ccc(-c2csc3ncnc(Oc4ccc(NC(=O)c5cccn(-c6ccc(F)cc6)c5=O)cc4F)c23)cc1 | 91.1% | -10.1% | 94.3% | 
85.5% | 0.042 µM | Cc1ccc(-c2csc3ncnc(Oc4ccc(NC(=O)c5cccn(-c6ccc(F)cc6)c5=O)cc4F)c23)s1 | 60.6% | -2.3% | 95% | 
16.5% | > 10 µM | Cc1coc2ncnc(Oc3ccc(NC(=O)c4cccn(-c5ccc(F)cc5)c4=O)cc3F)c12 |  |  |  | 
71.9% | 0.068 µM | O=C(Nc1ccc(Oc2ncnc3scc(-c4ccc(F)cc4)c23)c(F)c1)c1cccn(-c2ccc(F)cc2)c1=O | 30.8% | 12.9% | 92.2% | 
12.3% | > 10 µM | O=C(Nc1ccc(Oc2ncnc3sc4c(c23)CCC4)c(F)c1)c1cccn(-c2ccc(F)cc2)c1=O |  |  |  | 
31.7% | > 10 µM | COc1nc(Oc2ccc(NC(=O)c3cccn(-c4ccc(F)cc4)c3=O)cc2F)c2c(-c3ccccc3)coc2n1 |  |  |  | 
80.9% | 0.31 µM | O=C(Nc1ccc(Oc2ncnc3occ(-c4ccc(F)cc4)c23)c(F)c1)c1cccn(-c2ccc(F)cc2)c1=O | -5.8% | -4.7% | 76.3% | 
14.3% | > 10 µM | O=C(Nc1ccc(Oc2ncnc3sccc23)c(F)c1)c1cccn(-c2ccc(F)cc2)c1=O | -6.5% | -12.8% | 5.3% | 

Source: ChEMBL document CHEMBL1811756, “Discovery of novel c-Met kinase inhibitors bearing a thieno[2,3-d]pyrimidine or furo[2,3-d]pyrimidine scaffold” (Bioorg Med Chem, 2011)
